# Hits are enriched below; roughly 4.7% of the tested compounds scored in any of these assays.
# MrgX1 antag: blocks BAM8-22 activation of human MrgX1 receptor; Q96LB2; MRGX1-HEK293 calcium flux, Fluo-4, BAM8-22 antagonism; hits give low values; B-score at 10 µM; 310,000 tested, 1.3% active;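 active = calcium-response B-score plate-corrected more than 3 library SD below zero, starting fluorescence within 5 deviations, no agonist response on first addition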;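 note: peak minus trough fluorescence over baseline after final BAM8-22 challenge near maximal dose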
# Target sequence (Q96LB2 whole entry, looked up): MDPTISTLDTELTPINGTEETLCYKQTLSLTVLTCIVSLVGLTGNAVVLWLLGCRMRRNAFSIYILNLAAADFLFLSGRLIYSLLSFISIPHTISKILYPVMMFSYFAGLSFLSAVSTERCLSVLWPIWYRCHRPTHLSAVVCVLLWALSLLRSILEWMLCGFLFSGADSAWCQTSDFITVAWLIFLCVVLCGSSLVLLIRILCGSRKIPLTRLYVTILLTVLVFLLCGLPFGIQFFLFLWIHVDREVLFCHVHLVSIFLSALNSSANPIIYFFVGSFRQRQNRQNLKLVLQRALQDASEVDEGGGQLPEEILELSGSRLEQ
# KCC2 mod: KCC2 (human) Cl- transport modulation; AID 1456; 190,000 tested, 2.2% active; Q9H2X9; B-score of Tl+ flux slope (higher = more flux/activation; lower = inhibition) at 10 µM; KCC2 cells, thallium flux FluoZin-2 fluorescence;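 active = thallium flux slope and its plate-corrected score both differing from the plate sample mean at a set confidence after two filtering rounds, in either direction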;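 note: slope of fluorescence scaled to starting intensity during 10 to 20 s after thallium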
# MrgX1 agonist: agonists of human MrgX1 receptor. B-score at 10 µM. 310,000 tested, 0.44% active. MrgX1-HEK293 cells, Fluo-4 calcium fluorescence, agonist mode; hits give high values. Q96LB2;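 active = calcium response B-score plate-corrected fluorescence ratio at least 3 library SD, with starting fluorescence B-score inside 5 SD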
#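 times = overnight plating, then 30 min 37 °C plus 30 min room-temperature dye loading | assay system = stable human MrgX1 HEK293 cell line | input = fifteen thousand cells per well | signal = kinetic calcium dye fluorescence, Fluo-4 NW | dosing = compound delivered in addition one of three | read-out = B-scored fluorescence response ratio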
# RGS4 act: RGS4 potentiation or activation; B-score at 10 µM; 310,000 tested, 0.92% active; HEK293 M3R/inducible RGS4, carbachol calcium flux Fluo4; hits give low values; AID 463111;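 active = B-score of the integrated calcium signal more than 4 SD below the library mean, with starting fluorescence not abnormally high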;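 note: negative B-score means reduced calcium response which marks RGS4 activation or potentiation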
#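 Reagent: ECmax carbachol challenge; Test system: M3R-expressing HEK293 line, RGS4 induced by doxycycline; Schedule: overnight RGS4 induction, 30 min dye load 37 °C, 20 min compound RT; Detection: calcium dye Fluo4 fluorescence; Read-out: Agonist-evoked peak-minus-minimum fluorescence over baseline, integrated ratio, B score.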
# RGS4 inh: human RGS4 inhibition; HEK293 M3R/RGS4 inducible, Fluo-4 calcium flux; hits give high values; triggered by carbachol at its EC20; B-score at 10 µM; 310,000 tested, 0.45% active;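 active = B-score, a plate-corrected calcium signal, over three deviations above library mean, with baseline fluorescence within five deviations of library mean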;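 note: RGS4 expression induced by doxycycline in cells with stable M3 receptor; B-score is computed from the integrated fluorescence ratio over baseline after carbachol; higher B-score means a larger calcium signal and so more RGS4 inhibition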
# Target sequence (P49798 whole entry, looked up): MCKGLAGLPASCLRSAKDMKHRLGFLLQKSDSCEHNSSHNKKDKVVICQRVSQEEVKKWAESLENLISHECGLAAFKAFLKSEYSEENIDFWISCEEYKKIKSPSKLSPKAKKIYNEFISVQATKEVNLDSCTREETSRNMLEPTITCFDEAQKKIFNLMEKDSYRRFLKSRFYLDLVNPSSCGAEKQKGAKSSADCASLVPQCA
# MrgX1 allo act: human MrgX1 positive allosteric modulation, primary screen; MrgX1-HEK293, Fluo-4 calcium flux, FDSS; hits give high values; 310,000 tested, 0.63% active; Q96LB2; B-score at 10 µM;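 active = plate-corrected calcium response at least 3 library SD above typical, normal starting fluorescence, not activating the receptor alone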;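 note: compound read alongside a low EC10 to EC30 dose of BAM8-22 agonist; peak minus trough fluorescence over baseline measured at the second addition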
# MrgX1 ant reconf: human MrgX1 receptor antagonism, re-confirmation screen; shares compounds with MrgX1 antag; MrgX1-HEK293, BAM8-22 calcium flux, Fluo-4; hits give low values; remaining BAM8-22 calcium response % of control (hits give low values), % at 10 µM; 2,300 tested, 19% active;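 active = remaining agonist calcium response no higher than 100% minus 3 SD of agonist-only control wells, with starting fluorescence near control levels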;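 note: agonist BAM8-22 given at a near maximal EC90 to ECmax level; peak minus minimum fluorescence divided by baseline after agonist addition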
# HEK293 Ca flux: activity in parental HEK293 cells lacking MrgX1; Fluo-4 calcium fluorescence, FDSS; shares compounds with MrgX1 antag; AID 624111; fluorescence ratio F(max-min)/F0 at 10 µM; 4,000 tested, 2% active;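 active = duplicate-averaged calcium fluorescence ratio at least three times the standard deviation of buffer wells, a nonspecific response in parental cells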
# HEK293 Ca counter: MrgX1 allosteric activator counter-screen hit in parental HEK293 cells. AID 624114. 4,000 tested, 0.4% active. shares compounds with MrgX1 antag. fluorescence ratio F(max-min)/F0 at 10 µM. parental HEK293 calcium flux, Fluo-4 fluorescence ratio; hits give high values;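 active = calcium fluorescence ratio, averaged over duplicates, at least 3 SD of the buffer-well ratio, meaning a nonspecific response in receptor-free cells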;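 note: untransfected parental HEK293 lacking MrgX1 used as counterscreen for MrgX1 allosteric activators; fluorescence change taken during the second addition on a kinetic imager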
# HEK293 Ca cntr2: MrgX1 activator counter-screen hit in parental HEK293 cells; 4,000 tested, 8.7% active; AID 624115; shares compounds with MrgX1 antag; Fluo-4 calcium fluorescence (FDSS); hits give high values; fluorescence ratio F(max-min)/F0 at 10 µM;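 active = calcium fluorescence ratio at least three times the spread of buffer wells, meaning a non-specific response in parental cells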
# Numbers without * were called inactive; i = inactive; . = no result shown.
SMILES,MrgX1 antag,KCC2 mod,MrgX1 agonist,RGS4 act,RGS4 inh,MrgX1 allo act,MrgX1 ant reconf,HEK293 Ca flux,HEK293 Ca counter,HEK293 Ca cntr2
CN1C(=O)/C(=C/c2cccc(Cl)c2)Sc2ccc(C(=O)N3CCCC3)cc21,i,.,i,i,i,i,.,.,.,.
CCOC(=O)C1CCN(S(=O)(=O)c2ccc3c(c2)NC(=O)C(C)C(=O)N3)CC1 (centres undefined),i,.,i,i,i,i,.,.,.,.
Cn1c(=O)c2c(ncn2CCN(CCO)Cc2ccccc2)n(C)c1=O,-6.66*,-1.01,i,i,i,i,80.9%*,i,i,i
Cc1cccc(NC(=O)C2CCCN(S(=O)(=O)c3ccc4[nH]c(=O)ccc4c3)C2)c1 (centres undefined),-6.55*,.,i,i,i,i,i,i,i,i
COC(=O)c1c[nH]c(=O)c2ccccc12,-5.73*,0.0292,i,i,i,i,i,i,i,i
CC(C)(C)c1ccc(S(=O)(=O)NCC(=O)N2CCN(Cc3ccccc3)CC2)cc1,i,.,i,i,i,i,.,.,.,.
Cc1ccc(C(=O)Nc2ccncc2)cc1S(=O)(=O)N1CCOCC1,-4.64*,.,i,i,i,i,i,i,i,63.7*
CC(C)c1ccccc1NC(=O)COC(=O)Cc1c[nH]c2ccccc12,-18.6*,-1.47,i,i,i,i,i,i,i,i
CC(=O)N[C@@H](Cc1c[nH]c2ccccc12)C(=O)NC1CCCc2ccccc21 (some centres undefined),i,.,i,i,i,i,.,.,.,.
CCOC(=O)Nc1ccc2c(CN3C(=O)NC(CC)(CC)C3=O)cc(=O)oc2c1,-4.7*,-0.521,i,i,i,i,80.9%*,i,i,i
O=C(Nc1cccc([N+](=O)[O-])c1)Nc1cnccn1,i,.,i,i,i,i,.,.,.,.
Clc1ccc(Cc2nnc(-c3ccccc3Br)o2)cc1,i,-1.71,i,i,i,i,.,.,.,.
C=CCC1(CC=C)CCCN1C(=O)c1cc(COc2ccc(C)nc2)on1,i,.,i,i,i,i,.,.,.,.
COc1ccc(Cc2nc3ccc(C(=O)NCC(C)(C)OC)cc3o2)cc1,-6.31*,.,i,i,i,i,i,i,i,i
Cc1ccc(C)c(CN2CCC(CNC(=O)Nc3ccc(F)c(Cl)c3)CC2)c1,i,.,i,i,i,i,.,.,.,.
CC(C)c1ccc(NC(=O)Cc2ccc(NC3=NC4CS(=O)(=O)CC4S3)cc2)cc1 (centres undefined),i,.,i,i,i,i,.,.,.,.
O=C(Sc1ccc(Cl)cc1)c1ccccn1,i,.,i,i,i,i,.,.,.,.
O=C(COc1ccc(S(=O)(=O)N2CCCC2)cc1Cl)NCc1ccccn1,-6.17*,.,i,i,i,i,i,i,i,i
COc1cc(NC(=O)CCN2CCN(c3ccccc3F)CC2)cc(OC)c1,-4.83*,-0.664,i,i,i,i,i,i,i,i
COC(=O)c1ccc(C(=O)OC)c(NC(=O)COC(=O)c2ccccc2OC)c1,-6.69*,0.324,i,i,i,i,83.6%*,i,i,i
CCCc1cc(=O)oc2cc(C)cc(OCC(=O)N3CCC(C(N)=O)CC3)c12,-4.95*,.,i,i,i,i,i,i,i,i
O=[N+]([O-])c1cc(C(F)(F)F)ccc1NCCNC(=S)Nc1ccc(Cl)cc1,-10.8*,.,i,-7.12*,i,i,71.8%*,i,i,i
C=CCN=Cc1c(C)[nH]n(-c2ccccc2)c1=O,i,0.0948,i,i,i,i,.,.,.,.
CC(NC(N)=O)C(=O)OCc1ccc(Cl)cc1Cl (centres undefined),-8.15*,.,i,i,i,i,i,i,i,i
COc1ccc(/C=C/C(=O)Nc2cccc(S(=O)(=O)NC3=NCCCCC3)c2)cc1,i,-0.362,i,i,i,i,.,.,.,.
SMILES,MrgX1 antag,KCC2 mod,MrgX1 agonist,RGS4 act,RGS4 inh,MrgX1 allo act,MrgX1 ant reconf,HEK293 Ca flux,HEK293 Ca counter,HEK293 Ca cntr2
COc1ccccc1NC(=O)CN1CCN(CC(=O)Nc2ccc(S(N)(=O)=O)cc2)CC1,-7.59*,.,i,i,i,i,i,i,i,i
CSc1ccccc1OCc1cc(C(=O)N2CCC(c3ccncc3)CC2)no1,-6.14*,.,i,i,i,i,79.6%*,i,i,i
CCOC(=O)C1CCN(S(=O)(=O)c2ccc3[nH]c(=O)ccc3c2)CC1,-4.73*,.,i,i,i,i,i,i,i,i
Cc1cc(S(N)(=O)=O)c(N)c(S(N)(=O)=O)c1,i,-0.107,i,i,i,i,.,.,.,.
CC(NC=O)c1nc2ccccc2n1CCc1ccccc1 (centres undefined),i,.,i,i,i,i,.,.,.,.
CC1CCCC(NC(=O)c2cccc(S(=O)(=O)N3CCN(c4ccccc4)CC3)c2)C1C (centres undefined),-9.24*,.,i,i,i,i,i,i,i,i
Cc1ccc(C(CNS(=O)(=O)c2ccccc2)N2CCN(C)CC2)cc1 (centres undefined),-8.07*,.,i,i,i,i,i,i,i,i
O=C(Cn1nnc(-c2ccc(CN3CCOCC3)cc2)n1)N1CCCc2ccccc21,i,.,i,i,i,i,.,.,.,.
COc1cccc(NC(=O)c2nc(S(C)(=O)=O)ncc2Cl)c1,-5.54*,.,i,i,i,i,i,i,i,i
CCn1c(=O)c(C(=O)NNC(=O)c2ccccc2Br)c(O)c2ccccc21,i,.,i,i,i,i,.,.,.,.
